Data as given in ChEMBL document CHEMBL4842317, “Discovery of novel 3-hydroxyandrosta-5,7-Diene-17-Carboxylic acid derivatives as anti-inflammatory bowel diseases (IBD) agents” (Eur J Med Chem, 2021).
Calls of active or inactive are those of the source. No cut-off for these calls is given here.

Assays:
RAW264.7 [1] = assay: Antiinflammatory activity against mouse RAW264.7 cells assessed as inhibition of LPS-induced NO production measured after 24 hrs by Griess assay; assay type: functional, cell-based; settings: RAW264.7, 24 h
How it was run: (§1)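 RAW 264.7 cells (1 × 10^5 cells/mL) are cultured 24 h, stimulated with LPS (100 ng/mL final), and treated with compounds from 100 μM downward for 24 h in DMEM with 10% FBS. Medium nitrite is measured by Griess reaction (sulfanilamide, naphthylethylenediamine, phosphoric acid, 10 min, room temperature, dark). Mean + SD from three independent experiments.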

RAW264.7 [2] = assay: Cytotoxicity against mouse RAW264.7 cells assessed as reduction in cell viability at 3 to 100 uM incubated for 24 hrs in presence of LPS by MTT assay; assay type: cell-based; settings: raw264.7, 24 h, dose 3-100 µM
How it was run: (§2)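 RAW 264.7 cells are seeded at 1.0 × 10^4 per well and incubated overnight. Compounds are added at concentrations from 100 μM downward, with or without LPS (100 ng/mL), for 24 h. MTT (0.5 mg/mL) is added for 4 h and the formazan is dissolved in DMSO for the read-out.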

RAW264.7 [3] = assay: Antiinflammatory activity against mouse RAW264.7 cells assessed as inhibition of LPS-induced NO production at 20 uM after 24 hrs by Griess assay; assay type: functional; how it was run: as §1
RAW264.7 [4] = assay: Cytotoxicity against mouse RAW264.7 cells assessed as reduction in cell viability at 3 to 100 uM incubated for 24 hrs by MTT assay; assay type: cell-based; settings: raw264.7, 24 h, dose 3-100 µM; how it was run: as §2
RAW264.7 [5] = assay: Antiinflammatory activity against mouse RAW264.7 cells assessed as inhibition of LPS-induced iNOS mRNA expression at 20 uM incubated for 8 hrs in presence of LPS by qRT-PCR analysis; assay type: functional, cell-based
How it was run: (§3)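 RAW 264.7 cells are grown 12 h in six-well plates, then exposed to LPS (100 ng/ml) plus compound for 8 h. Reverse transcription is followed by SYBR Green qPCR with GAPDH as internal control. Relative expression is calculated by 2^-ΔΔCT versus the untreated control. Mean + SD from three independent experiments.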

RAW264.7 [6] = assay: Antiinflammatory activity against mouse RAW264.7 cells assessed as inhibition of LPS-induced COX2 mRNA expression at 20 uM incubated for 8 hrs in presence of LPS by qRT-PCR analysis; assay type: functional, cell-based; how it was run: as §3
RAW264.7 [7] = assay: Antiinflammatory activity against mouse RAW264.7 cells assessed as decrease in LPS-induced IL-1beta mRNA expression at 20 uM in presence of LPS by qRT-PCR analysis; assay type: functional, cell-based; how it was run: as §3
RAW264.7 [8] = assay: Antiinflammatory activity against mouse RAW264.7 cells assessed as decrease in LPS-induced IL-6 mRNA expression at 20 uM in presence of LPS by qRT-PCR analysis; assay type: functional, cell-based; how it was run: as §3
RAW264.7 [9] = assay: Antiinflammatory activity against mouse RAW264.7 cells assessed as decrease in LPS-induced TNF-alpha mRNA expression at 20 uM in presence of LPS by qRT-PCR analysis; assay type: functional, cell-based; how it was run: as §3
RAW264.7 [10] = assay: Antiinflammatory activity against mouse RAW264.7 cells assessed as inhibition of LPS-induced MCP-1 mRNA expression at 20 uM in presence of LPS by qRT-PCR analysis; assay type: functional, cell-based; how it was run: as §3
RAW264.7 [11] = assay: Antiinflammatory activity against mouse RAW264.7 cells assessed as decrease in LPS-induced NF-kappB mRNA expression at 20 uM in presence of LPS by qRT-PCR analysis; assay type: functional, cell-based; how it was run: as §3

Row | Compound | IC50 (RAW264.7 [1]) [µM] | Activity (RAW264.7 [2]) | inhibition at 20 µM (RAW264.7 [3]) [%] | Activity (RAW264.7 [4]) | Activity (RAW264.7 [5]) | Activity (RAW264.7 [6]) | Activity (RAW264.7 [7]) | Activity (RAW264.7 [8]) | Activity (RAW264.7 [9]) | Activity (RAW264.7 [10]) | Activity (RAW264.7 [11])
1 | CCCOC(=O)[C@H]1CC[C@H]2C3=CC=C4C[C@@H](O)CC[C@]4(C)[C@H]3CC[C@]12C | 9.02 | Non-Toxic | 89.4 | Non-Toxic | Active | Active | Active | Active | Active | Active | Active
2 | CC(=O)NCCNC(=O)[C@H]1CC[C@H]2[C@@H]3CC=C4C[C@@H](O)CC[C@]4(C)[C@H]3CC[C@]12C | > 20 | Non-Toxic | 16.1 | Non-Toxic |  |  |  |  |  |  | 
3 | CCN(CC)C(=O)[C@H]1CC[C@H]2[C@@H]3CC=C4C[C@@H](O)CC[C@]4(C)[C@H]3CC[C@]12C | > 20 | Non-Toxic | 25.5 | Non-Toxic |  |  |  |  |  |  | 
4 | CCCCOC(=O)[C@H]1CC[C@H]2C3=CC=C4C[C@@H](O)CC[C@]4(C)[C@H]3CC[C@]12C | > 20 | Non-Toxic | 37.8 | Non-Toxic |  |  |  |  |  |  | 
5 | C[C@]12CC[C@H]3[C@@H](CC=C4C[C@@H](O)CC[C@@]43C)[C@@H]1CC[C@@H]2C(=O)NCCc1ccccc1 | > 20 | Non-Toxic | 45.4 | Non-Toxic |  |  |  |  |  |  | 
6 | CC(C)(O)CNC(=O)[C@H]1CC[C@H]2[C@@H]3CC=C4C[C@@H](O)CC[C@]4(C)[C@H]3CC[C@]12C | > 20 | Non-Toxic | 38.8 | Non-Toxic |  |  |  |  |  |  | 
7 | C[C@]12CC[C@H]3[C@@H](CC=C4C[C@@H](O)CC[C@@]43C)[C@@H]1CC[C@@H]2C(=O)NCCN1CCOCC1 | > 20 | Non-Toxic | 36.4 | Non-Toxic |  |  |  |  |  |  | 
8 | Cc1ccn(C(=O)[C@H]2CC[C@H]3[C@@H]4CC=C5C[C@@H](O)CC[C@]5(C)[C@H]4CC[C@]23C)n1 | > 20 | Non-Toxic | 35.8 | Non-Toxic |  |  |  |  |  |  | 
9 | C[C@]12CC[C@H]3[C@@H](CC=C4C[C@@H](O)CC[C@@]43C)[C@@H]1CC[C@@H]2C(=O)NC1CCCCC1 | > 20 | Non-Toxic | 47.8 | Non-Toxic |  |  |  |  |  |  | 
10 | CC(C)CCNC(=O)[C@H]1CC[C@H]2[C@@H]3CC=C4C[C@@H](O)CC[C@]4(C)[C@H]3CC[C@]12C | 11.3 | Non-Toxic | 59.2 | Non-Toxic |  |  |  |  |  |  | 
11 | CCCC[C@](C)(O)[C@H]1CC[C@H]2C3=CC=C4C[C@@H](O)CC[C@]4(C)[C@H]3CC[C@@]21C | > 20 | Non-Toxic | 28.8 | Non-Toxic |  |  |  |  |  |  | 
12 | COC(=O)[C@H]1CC[C@H]2C3=CC=C4C[C@@H](O)CC[C@]4(C)[C@H]3CC[C@]12C | > 20 | Non-Toxic | 21.8 | Non-Toxic |  |  |  |  |  |  | 
13 | C[C@]12CC[C@H]3[C@@H](CC=C4C[C@@H](O)CC[C@@]43C)[C@@H]1CC[C@@H]2C(=O)NC1CC1 | > 20 | Non-Toxic | 40.5 | Non-Toxic |  |  |  |  |  |  | 
14 | CCCNC(=O)[C@H]1CC[C@H]2[C@@H]3CC=C4C[C@@H](O)CC[C@]4(C)[C@H]3CC[C@]12C | 15.6 | Non-Toxic | 72.8 | Non-Toxic | inactive | Active | inactive | inactive | inactive | Active | Active
15 | CCCCNC(=O)[C@H]1CC[C@H]2[C@@H]3CC=C4C[C@@H](O)CC[C@]4(C)[C@H]3CC[C@]12C | > 20 | Non-Toxic | 44.4 | Non-Toxic |  |  |  |  |  |  | 
16 | C[C@]12CC[C@H]3[C@@H](CC=C4C[C@@H](O)CC[C@@]43C)[C@@H]1CC[C@@H]2C(=O)Nc1n[nH]cc1C#N | > 20 | Non-Toxic | 24.9 | Non-Toxic |  |  |  |  |  |  | 
17 | CCOC(=O)[C@H]1CC[C@H]2C3=CC=C4C[C@@H](O)CC[C@]4(C)[C@H]3CC[C@]12C | > 20 | Non-Toxic | 11.3 | Non-Toxic |  |  |  |  |  |  | 
18 | CC[C@](C)(O)[C@H]1CC[C@H]2C3=CC=C4C[C@@H](O)CC[C@]4(C)[C@H]3CC[C@@]21C | 27 | Non-Toxic | 52.5 | Non-Toxic |  |  |  |  |  |  | 
19 | C[C@]12CC[C@H]3[C@@H](CC=C4C[C@@H](O)CC[C@@]43C)[C@@H]1CC[C@@H]2C(=O)NCCc1cccs1 | 21.2 | Non-Toxic | 55.6 | Non-Toxic |  |  |  |  |  |  | 
20 | CC(C)NC(=O)[C@H]1CC[C@H]2[C@@H]3CC=C4C[C@@H](O)CC[C@]4(C)[C@H]3CC[C@]12C | > 20 | Non-Toxic | 7.84 | Non-Toxic |  |  |  |  |  |  | 
21 | C[C@]12CC[C@H]3[C@@H](CC=C4C[C@@H](O)CC[C@@]43C)[C@@H]1CC[C@@H]2C(=O)NCCO | > 20 | Non-Toxic | 41.1 | Non-Toxic |  |  |  |  |  |  | 
22 | CCC[C@](C)(O)[C@H]1CC[C@H]2C3=CC=C4C[C@@H](O)CC[C@]4(C)[C@H]3CC[C@@]21C | > 20 | Non-Toxic | 55.3 | Non-Toxic |  |  |  |  |  |  | 
23 | C[C@]12CC[C@H]3[C@@H](CC=C4C[C@@H](O)CC[C@@]43C)[C@@H]1CC[C@@H]2C(=O)NCCCn1ccnc1 | > 20 | Non-Toxic | 50.4 | Non-Toxic |  |  |  |  |  |  | 
24 | C[C@]12CC[C@H]3[C@@H](CC=C4C[C@@H](O)CC[C@@]43C)[C@@H]1CC[C@@H]2C(=O)N1CCCCC1 | > 20 | Non-Toxic | 37.4 | Non-Toxic |  |  |  |  |  |  | 
25 | C[C@]12CC[C@H]3[C@@H](CC=C4C[C@@H](O)CC[C@@]43C)[C@@H]1CC[C@@H]2C(=O)NCCN1CCCC1 | 31.3 | Non-Toxic | 50.4 | Non-Toxic |  |  |  |  |  |  | 
